Active and inactive are the calls of the source. The rule behind the calls is not given here.
What was measured:
[1] = biological target: GABA-A receptor; anion channel (Rattus norvegicus) (UniProt O09028+P15431+P18506+P18508+P19969+P20236+P23574+P23576+P28471+P28473+P30191+P62813+P63079+P63138+Q91ZM7+Q9ES14); experiment: Binding affinity by displacement of [3H]flumazenil from rat cortex homogenates; Not active; type: functional
Outline: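 Displacement of [3H]flumazenil from rat cortex homogenates. […] Values are averages (±SD); some analogues were run once as a single set of triplicates. NA means an IC50 was not achieved at the highest dose tested.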

[2] = biological target: T1, Gamma-aminobutyric acid receptor subunit alpha-2 (Homo sapiens) (UniProt P47869); experiment: Maximum percent potentiation against gamma-aminobutyric acid (GABA) A receptor, alpha 2; details: Xenopus laevis
T1 sequence (whole entry): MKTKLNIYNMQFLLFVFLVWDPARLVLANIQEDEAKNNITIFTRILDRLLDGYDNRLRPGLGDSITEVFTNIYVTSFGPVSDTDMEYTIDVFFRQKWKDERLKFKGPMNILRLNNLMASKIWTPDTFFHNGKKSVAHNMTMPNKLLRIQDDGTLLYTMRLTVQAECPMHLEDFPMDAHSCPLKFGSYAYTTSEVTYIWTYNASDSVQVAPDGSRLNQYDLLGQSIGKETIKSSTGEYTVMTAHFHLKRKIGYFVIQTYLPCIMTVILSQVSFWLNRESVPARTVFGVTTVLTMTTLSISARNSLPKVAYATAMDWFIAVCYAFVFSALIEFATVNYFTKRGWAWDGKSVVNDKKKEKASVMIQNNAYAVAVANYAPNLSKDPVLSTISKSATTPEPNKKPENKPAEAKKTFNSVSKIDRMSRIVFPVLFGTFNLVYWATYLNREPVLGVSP
Outline: (§1)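 Xenopus laevis oocytes were injected with human cRNA for the α, β and γ subunits needed to express each receptor subtype (α1, α2, α3 or α5). Electrophysiological recording was used to read potentiation, and the effective concentration and maximal percent potentiation were derived from it.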

[3] = biological target: T2, Gamma-aminobutyric acid receptor subunit alpha-2 (Homo sapiens, UniProt P47869); experiment: Effective concentration against gamma-aminobutyric acid (GABA) A receptor, alpha 2; set-up: species or system Xenopus laevis; outline: as §1
T2 sequence (P47869 whole entry): T1 sequence (whole entry)

[4] = biological target: T3, Gamma-aminobutyric acid receptor subunit alpha-3 (Homo sapiens) (UniProt P34903); experiment: Maximum percent potentiation against gamma-aminobutyric acid (GABA) A receptor, alpha 3; details: Xenopus laevis; outline: as §1
T3 sequence (whole entry): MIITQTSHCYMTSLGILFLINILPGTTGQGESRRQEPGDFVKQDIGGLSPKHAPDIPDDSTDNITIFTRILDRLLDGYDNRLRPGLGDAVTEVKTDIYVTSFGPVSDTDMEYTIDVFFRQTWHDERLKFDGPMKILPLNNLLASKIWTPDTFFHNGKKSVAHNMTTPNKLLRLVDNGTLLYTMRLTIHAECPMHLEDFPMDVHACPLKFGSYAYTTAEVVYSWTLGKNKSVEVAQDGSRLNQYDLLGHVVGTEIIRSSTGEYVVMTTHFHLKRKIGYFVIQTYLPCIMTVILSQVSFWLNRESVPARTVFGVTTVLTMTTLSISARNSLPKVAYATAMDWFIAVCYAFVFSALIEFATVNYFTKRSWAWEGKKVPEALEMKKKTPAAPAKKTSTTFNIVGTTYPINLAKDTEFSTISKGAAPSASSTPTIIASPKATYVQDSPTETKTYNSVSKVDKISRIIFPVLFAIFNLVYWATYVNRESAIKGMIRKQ

[5] = biological target: T4, Gamma-aminobutyric acid receptor subunit alpha-3 (Homo sapiens, UniProt P34903); experiment: Effective concentration against gamma-aminobutyric acid (GABA) A receptor, alpha 3; set-up: species or system Xenopus laevis; outline: as §1
T4 sequence (P34903 whole entry): T3 sequence (whole entry)

[6] = biological target: T5, Gamma-aminobutyric acid receptor subunit alpha-5 (Homo sapiens) (UniProt P31644); experiment: Maximum percent potentiation against gamma-aminobutyric acid (GABA) A receptor, alpha 5; details: Xenopus laevis; outline: as §1
T5 sequence (whole entry): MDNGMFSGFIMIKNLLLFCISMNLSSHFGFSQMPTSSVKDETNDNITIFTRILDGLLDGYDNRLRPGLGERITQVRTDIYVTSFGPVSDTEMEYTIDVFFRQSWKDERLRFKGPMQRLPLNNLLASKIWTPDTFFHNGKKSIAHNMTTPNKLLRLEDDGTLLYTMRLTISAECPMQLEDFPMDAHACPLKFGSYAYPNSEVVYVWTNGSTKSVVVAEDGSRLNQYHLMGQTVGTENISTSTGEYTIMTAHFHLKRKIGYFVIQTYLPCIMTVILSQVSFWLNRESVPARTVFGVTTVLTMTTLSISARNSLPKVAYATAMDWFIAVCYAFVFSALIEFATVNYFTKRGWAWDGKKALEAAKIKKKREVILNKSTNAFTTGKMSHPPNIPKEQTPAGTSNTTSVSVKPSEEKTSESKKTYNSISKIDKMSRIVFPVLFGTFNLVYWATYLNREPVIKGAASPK

[7] = biological target: T6, Gamma-aminobutyric acid receptor subunit alpha-5 (Homo sapiens, UniProt P31644); experiment: Effective concentration against Gamma-aminobutyric acid A receptor, alpha 5; set-up: species or system Xenopus laevis; outline: as §1
T6 sequence (P31644 whole entry): T5 sequence (whole entry)

[8] = biological target: GABA-A receptor; anion channel; experiment: Binding affinity was determined by displacement of [3H]flumazenil from rat cortex homogenates; type: functional
Outline: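 Displacement of [3H]flumazenil from rat cortex homogenates. Values are averages (±SD); some analogues were run once as a single set of triplicates. NA means an IC50 was not achieved at the highest dose tested.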

[9] = biological target: T7, Gamma-aminobutyric acid receptor subunit alpha-1 (Homo sapiens, UniProt P14867); experiment: Effective concentration against gamma-aminobutyric acid (GABA) A receptor, alpha 1; set-up: species or system Xenopus laevis; outline: as §1
T7 sequence (P14867 whole entry): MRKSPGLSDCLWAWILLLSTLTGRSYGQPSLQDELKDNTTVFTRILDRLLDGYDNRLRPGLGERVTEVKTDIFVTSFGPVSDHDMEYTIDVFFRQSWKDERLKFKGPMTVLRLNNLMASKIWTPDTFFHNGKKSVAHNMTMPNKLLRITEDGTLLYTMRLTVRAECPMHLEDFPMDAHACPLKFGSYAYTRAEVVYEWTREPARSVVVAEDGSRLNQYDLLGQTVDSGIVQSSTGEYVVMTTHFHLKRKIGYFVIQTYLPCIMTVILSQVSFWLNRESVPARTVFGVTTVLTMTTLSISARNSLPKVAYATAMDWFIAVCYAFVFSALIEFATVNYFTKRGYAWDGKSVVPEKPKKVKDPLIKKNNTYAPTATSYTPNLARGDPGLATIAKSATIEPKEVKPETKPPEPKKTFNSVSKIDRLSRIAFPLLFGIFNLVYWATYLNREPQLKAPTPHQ

[10] = biological target: T8, Gamma-aminobutyric acid receptor subunit alpha-1 (Homo sapiens) (UniProt P14867); experiment: Maximum percent potentiation against gamma-aminobutyric acid (GABA) A receptor, alpha 1; details: Xenopus laevis; outline: as §1
T8 sequence (whole entry): T7 sequence (P14867 whole entry)

Rattus norvegicus [11] = species on record: Rattus norvegicus; experiment: Rat behavioral spontaneous Locomotor Activity; type: functional
Outline: (§2)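 Male Sprague-Dawley rats received the test drug iv in 50% aqueous PEG-400, which also served as the control vehicle. They were then placed in an automated activity monitor, and movement time, total distance and vertical activity were recorded over 15 min. Each drug was compared against vehicle, and NS marks a difference that was not significant.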

Rattus norvegicus [12] = species on record: Rattus norvegicus; experiment: Rat behavioral spontaneous Locomotor Activity; Not significant.; type: functional, organism-based; outline: as §2

SMILES | NA [1] | Activity [2] [%] | EC50 [3] [nM] | Activity [4] [%] | EC50 [5] [nM] | Activity [6] [%] | EC50 [7] [nM] | Ki [8] [nM] | EC50 [9] [nM] | Activity [10] [%] | minimum effective dose on locomotor activity (Rattus norvegicus [11]) [mg/kg] | OMNI med (Rattus norvegicus [11]) [mg/kg] | NS (Rattus norvegicus [12])
COc1ccc(-c2cn3c(O)nc4c(c3n2)CN(C(=O)c2ccccc2)CC4)cc1 | inactive |  |  |  |  |  |  |  |  |  |  |  | 
Oc1nc2c(c3nc(-c4ccccc4F)cn13)CN(CC1CC1)CC2 |  | 36 | 1160 | 28 | 424 | 7 | 94 | 30 | 135 | 31 |  |  | 
O=C(c1ccccc1)N1CCc2nc(O)n3cc(-c4cccc(Cl)c4)nc3c2C1 | inactive |  |  |  |  |  |  |  |  |  |  |  | 
CCCCN1CCc2nc(O)n3cc(-c4ccccc4F)nc3c2C1 |  | 86 | 247 | 72 | 394 | 4 | 291 | 7.3 | 258 | 70 |  |  | 
CCC(=O)N1CCc2nc(O)n3cc(-c4ccc(OC)cc4)nc3c2C1 | inactive |  |  |  |  |  |  |  |  |  |  |  | 
O=c1[nH]c2c(c3nc(-c4ccc(F)cc4F)cn13)CN(Cc1ccccc1)CC2 |  |  | 210 |  | 500 |  | 323 | 2 | 92 |  |  |  | 
COc1ccc(-c2cn3c(O)nc4c(c3n2)CN(Cc2ccccc2)CC4)cc1 |  | 142 |  |  |  |  |  |  |  | 122 | 0.06 |  | 
CCCCCC(=O)N1CCc2nc(O)n3cc(-c4ccccc4F)nc3c2C1 | inactive |  |  |  |  |  |  |  |  |  |  |  | 
Cc1nnc2n1-c1ccc(Cl)cc1C(c1ccccc1)=NC2 [ALPRAZOLAM] |  | 333 | 12 | 774 | 69 | 206 | 10 | 3.3 | 37 | 327 |  | 0.125 | 
Oc1nc2c(c3nc(-c4ccccc4F)cn13)CN(Cc1cccnc1)CC2 |  | 78 |  | 81 |  | 0 |  |  |  | 29 | 0.5 |  | 
Oc1nc2c(c3nc(-c4ccccc4F)cn13)CN(Cc1ccncc1)CC2 |  | 42 | 99 | 58 | 33 | 0 |  | 0.9 | 53 | 17 |  |  | inactive
Oc1nc2c(c3nc(-c4ccccc4F)cn13)CN(Cc1cccs1)CC2 |  | 54 | 67 | 96 | 367 | 49 | 375 | 0.5 | 107 | 50 |  |  | 
Cc1ccc(-c2nc3ccc(C)cn3c2CC(=O)N(C)C)cc1 [ZOLPIDEM] |  | 291 |  | 700 |  | < 20 | > 3000 |  |  | 322 |  | 0.25 | 
Oc1nc2c(c3nc(-c4cccc(F)c4)cn13)CN(Cc1ccccc1)CC2 |  | 81 |  |  |  |  |  |  |  | 92 | 2 |  | 
Cc1ccc(-c2cn3c(O)nc4c(c3n2)CN(Cc2ccccc2)CC4)cc1 |  | 94 | 1180 | 174 | 3830 | 17 | 650 | 43 | 266 | 62 |  |  | 
Oc1nc2c(c3nc(-c4ccccc4F)cn13)CNCC2 | inactive |  |  |  |  |  |  |  |  |  |  |  | 
O=c1[nH]c2c(c3nc(-c4ccccc4F)cn13)CN(Cc1cnc[nH]1)CC2 |  |  | 459 |  | 425 |  | 439 | 10.1 | 118 |  |  |  | 
Oc1nc2c(c3nc(-c4ccc(F)cc4)cn13)CN(Cc1ccccc1)CC2 |  | 155 |  |  |  |  |  |  |  | 186 | 1 |  | 
